# Reference: ChEMBL document CHEMBL2177095, “Discovery of selective and potent inhibitors of gram-positive bacterial thymidylate kinase (TMK)” (J Med Chem, 2012)
# What was measured:
# [1] = Inhibition of Staphylococcus aureus thymidylate kinase assessed as effect on conversion of dTDP to dTMP by luciferin/luciferase reporter gene based assay
# [2] = Inhibition of Streptococcus pneumoniae thymidylate kinase assessed as effect on conversion of dTDP to dTMP by luciferin/luciferase reporter gene based assay
# Candida albicans = test: Toxicity against Candida albicans; format: organism-based
# Streptococcus pneumoniae = test: Antimicrobial activity against Streptococcus pneumoniae by broth microdilution method; format: functional
# Procedure, shortened: (§1)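 Test organisms were strains from the AstraZeneca collection.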
# Thymidylate kinase = molecular target: T1, Thymidylate kinase (Homo sapiens, UniProt P23919); test: Inhibition of human thymidylate kinase assessed as effect on ATP production by Escherichia coli DdlA and Malachite green reagent based assay
# T1 sequence (P23919 whole entry): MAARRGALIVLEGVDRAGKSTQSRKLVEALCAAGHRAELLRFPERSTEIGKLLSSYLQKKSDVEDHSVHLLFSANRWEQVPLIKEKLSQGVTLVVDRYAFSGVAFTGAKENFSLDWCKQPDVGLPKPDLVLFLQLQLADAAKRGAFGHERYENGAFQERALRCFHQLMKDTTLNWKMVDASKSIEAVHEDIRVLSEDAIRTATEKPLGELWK
# [3] = Partition coefficient, log D of the compound at pH 7.4 by shake flask method; conditions: octanol/water
# [4] = Toxicity against human A549 cells; format: cell-based; conditions: read-out: MIC
# Staphylococcus aureus [5] = test: Antimicrobial activity against methicillin and quinolone-resistant Staphylococcus aureus by broth microdilution method; format: functional
# Procedure, shortened: (§2)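 MICs were determined against bacterial strains from the AstraZeneca collection. For S. aureus, MSQS means methicillin- and quinolone-sensitive, and MRQR means methicillin- and quinolone-resistant.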
# Staphylococcus aureus [6] = test: Antimicrobial activity against methicillin and quinolone-sensitive Staphylococcus aureus by broth microdilution method; format: functional; procedure, shortened: as §2
# Enterococcus faecalis = test: Antimicrobial activity against vancomycin-resistant Enterococcus faecalis by broth microdilution method; format: functional; procedure, shortened: as §2
# Staphylococcus aureus [7] = test: Antimicrobial activity against Staphylococcus aureus infected in mouse thigh infection model assessed as compound dose causing microbial infection stasis administered as single dose; format: functional, Thigh muscle
# Streptococcus pyogenes = test: Antimicrobial activity against Streptococcus pyogenes by broth microdilution method; format: functional; procedure, shortened: as §1
# [8] = Toxicity in Staphylococcus aureus infected mouse thigh infection model assessed as incidence of adverse events; format: organism-based, Thigh muscle; conditions: in vivo
# Enterococcus faecium = test: Antimicrobial activity against linezolid-resistant Enterococcus faecium by broth microdilution method; format: functional; procedure, shortened: as §2
# [9] = tested on: Staphylococcus epidermidis; test: Antimicrobial activity against Staphylococcus epidermidis by broth microdilution method; format: functional; procedure, shortened: as §1
SMILES,IC50 [1],IC50 [2],MIC (Candida albicans),MIC (Streptococcus pneumoniae),IC50 (Thymidylate kinase),logD [3],MCC [4],MIC (Staphylococcus aureus [5]),MIC (Staphylococcus aureus [6]),MIC (Enterococcus faecalis),Activity (Staphylococcus aureus [7]),MIC (Streptococcus pyogenes),NOAEL [8],MIC (Enterococcus faecium),MIC [9]
Cc1ccc(Oc2cccc(CN3CCC[C@H](n4cc(C)c(=O)[nH]c4=O)C3)c2)cc1Cl,1900 nM,1000 nM,,,,,,,,,,,,,
Cc1cn([C@H]2CCCN([C@H](C)c3ccc(C(=O)O)c(Oc4cccc(Cl)c4)c3)C2)c(=O)[nH]c1=O,2.5 nM,0.3 nM,> 64 µg/mL,0.1 µg/mL,150000 nM,-0.26,> 64 µg/mL,8 µg/mL,4 µg/mL,,,,,,
Cc1cn([C@H]2CCCN([C@@H](C)c3ccc(C(=O)O)c(Oc4cccc(Cl)c4)c3)C2)c(=O)[nH]c1=O,29.3 nM,1 nM,,0.25 µg/mL,,-0.3,,8 µg/mL,8 µg/mL,,,,,,
CC[C@@H](c1ccc(C(=O)O)c(Oc2cccc(Cl)c2)c1)N1CCC[C@H](n2cc(C)c(=O)[nH]c2=O)C1,18.3 nM,3 nM,,0.25 µg/mL,,0.2,,4 µg/mL,2 µg/mL,,,,,,
CCC[C@H](c1ccc(C(=O)O)c(Oc2cccc(Cl)c2)c1)N1CCC[C@H](n2cc(C)c(=O)[nH]c2=O)C1,8.3 nM,0.3 nM,> 64 µg/mL,0.05 µg/mL,150000 nM,,> 64 µg/mL,1 µg/mL,1 µg/mL,,,,,,
CCC[C@@H](c1ccc(C(=O)O)c(Oc2cccc(Cl)c2)c1)N1CCC[C@H](n2cc(C)c(=O)[nH]c2=O)C1,18 nM,0.6 nM,,0.1 µg/mL,,,,4 µg/mL,4 µg/mL,,,,,,
Cc1cn([C@H]2CCCN([C@H](CC(C)C)c3ccc(C(=O)O)c(Oc4cccc(Cl)c4)c3)C2)c(=O)[nH]c1=O,,< 0.2 nM,,0.03 µg/mL,,0.9,,1 µg/mL,1 µg/mL,,,,,,
Cc1cn([C@H]2CCCN([C@@H](CC(C)C)c3ccc(C(=O)O)c(Oc4cccc(Cl)c4)c3)C2)c(=O)[nH]c1=O,13.5 nM,0.6 nM,,0.05 µg/mL,,0.9,,2 µg/mL,2 µg/mL,,,,,,
Cc1cn([C@H]2CCCN([C@H](CC(C)(C)C)c3ccc(C(=O)O)c(Oc4cccc(Br)c4)c3)C2)c(=O)[nH]c1=O,0.8 nM,0.2 nM,> 64 µg/mL,0.02 µg/mL,62000 nM,1.1,> 64 µg/mL,0.25 µg/mL,0.25 µg/mL,1 µg/mL,150 mg/kg,0.08 µg/mL,800 mg/kg/day,0.25 µg/mL,2 µg/mL
Cc1cn([C@H]2CCCN([C@@H](CC(C)(C)C)c3ccc(C(=O)O)c(Oc4cccc(Br)c4)c3)C2)c(=O)[nH]c1=O,2.8 nM,0.6 nM,,0.03 µg/mL,,1.2,,1 µg/mL,2 µg/mL,,,,,,
CCC(C)(C)C[C@H](c1ccc(C(=O)O)c(Oc2cccc(Cl)c2)c1)N1CCC[C@H](n2cc(C)c(=O)[nH]c2=O)C1,1 nM,0.3 nM,> 64 µg/mL,0.05 µg/mL,43400 nM,1.4,> 64 µg/mL,0.1 µg/mL,0.25 µg/mL,,,,,,
CCC(CC)C[C@H](c1ccc(C(=O)O)c(Oc2cccc(Cl)c2)c1)N1CCC[C@H](n2cc(C)c(=O)[nH]c2=O)C1,< 3 nM,0.1 nM,,0.02 µg/mL,,1.7,,0.1 µg/mL,0.25 µg/mL,,,,,,
CCCCC[C@H](c1ccc(C(=O)O)c(Oc2cccc(Br)c2)c1)N1CCC[C@H](n2cc(C)c(=O)[nH]c2=O)C1,0.5 nM,< 0.1 nM,> 64 µg/mL,0.01 µg/mL,32000 nM,1.1,> 64 µg/mL,0.1 µg/mL,0.25 µg/mL,0.06 µg/mL,,0.04 µg/mL,,0.25 µg/mL,0.5 µg/mL
CCC(C)(CC)C[C@H](c1ccc(C(=O)O)c(Oc2cccc(Br)c2)c1)N1CCC[C@H](n2cc(C)c(=O)[nH]c2=O)C1,1.3 nM,0.3 nM,,0.03 µg/mL,,2,,0.03 µg/mL,0.1 µg/mL,,,,,,
CCCC(C)(C)C[C@H](c1ccc(C(=O)O)c(Oc2cccc(Cl)c2)c1)N1CCC[C@H](n2cc(C)c(=O)[nH]c2=O)C1,0.7 nM,0.3 nM,,0.06 µg/mL,,2,,0.06 µg/mL,0.25 µg/mL,,,,,,
Cc1cn([C@H]2CCCN([C@H](CC3CCCCC3)c3ccc(C(=O)O)c(Oc4cccc(Cl)c4)c3)C2)c(=O)[nH]c1=O,0.7 nM,< 0.1 nM,,0.01 µg/mL,,,,0.1 µg/mL,0.25 µg/mL,,,,,,
Cc1cn([C@H]2CCCN([C@H](CC3CCOCC3)c3ccc(C(=O)O)c(Oc4cccc(Cl)c4)c3)C2)c(=O)[nH]c1=O,1.6 nM,< 0.1 nM,,0.1 µg/mL,,-0.25,,8 µg/mL,16 µg/mL,,,,,,
Cc1cn([C@H]2CCCN([C@H](CC34CC5CC(CC(C5)C3)C4)c3ccc(C(=O)O)c(Oc4cccc(Br)c4)c3)C2)c(=O)[nH]c1=O,1.1 nM,0.1 nM,,0.03 µg/mL,,2.5,,0.1 µg/mL,0.25 µg/mL,,,,,,
Cc1cccc(Oc2cccc(CN3CCC[C@H](n4cc(C)c(=O)[nH]c4=O)C3)c2)c1,2700 nM,300 nM,,,,,,,,,,,,,
